An excerpt weighted towards active compounds, which were near 1.5% of everything screened.
EBI2 antag – antagonists of human EBI2 receptor; EBI2 beta-arrestin recruitment, luminescence, 7a,25-OHC stimulated; inhibition, % at 5 µM; actives 0.81% (n = 360,000); P32249; AID 651636; in the data active means inhibition above about 38%;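 further: enzyme fragment complementation signal reports receptor beta-arrestin coupling in cells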
CCR6 antagonist – CCR6 (human) receptor antagonism. CHO-K1 CCR6 PathHunter beta-arrestin, luminescence, CCL20-stimulated. inhibition, % at 20 µM. P51684. actives 0.49% (n = 340,000);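 active means compounds whose inhibition of the agonist-driven luminescence signal at 20 µM reaches about 50%, limit read from the data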;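 further: cells stimulated with CCL20 at 14 nM final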
CXCR6 inh – CXCR6 (human) receptor inhibition | O00574 | CHO-K1 PathHunter CXCR6 beta-arrestin, luminescence | inhibition, % at 20 µM | actives 0.36% (n = 360,000); in the data active means inhibition above about 34%, passing the limit was not always enough;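 further: antagonist mode with CXCL16 agonist at 10 nM final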
Target sequence (O00574 whole entry, looked up): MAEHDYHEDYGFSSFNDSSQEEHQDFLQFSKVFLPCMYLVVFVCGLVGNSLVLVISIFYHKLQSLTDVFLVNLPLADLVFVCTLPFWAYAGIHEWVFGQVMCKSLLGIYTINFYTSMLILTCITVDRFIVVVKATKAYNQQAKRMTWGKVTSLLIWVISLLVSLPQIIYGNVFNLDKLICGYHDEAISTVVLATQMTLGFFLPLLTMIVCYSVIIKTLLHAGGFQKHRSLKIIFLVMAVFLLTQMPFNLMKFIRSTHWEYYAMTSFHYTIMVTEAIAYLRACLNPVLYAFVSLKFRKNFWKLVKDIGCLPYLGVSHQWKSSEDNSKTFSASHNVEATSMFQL
APJ antag – antagonists of human APJ apelin receptor | inhibition, % at 20 µM | actives 0.32% (n = 330,000) | P35414 | CHO-K1 APJ beta-arrestin complementation, luminescence;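 active means inhibition above about 40% at 20 µM, limit read from the data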;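 further: cells challenged with 10 nM apelin-13 agonist together with compound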
APJ ag – agonists of human APJ apelin receptor. CHO-K1 APJ PathHunter beta-arrestin, luminescence; 0% DMSO wells, 100% apelin. activation, % at 20 µM. actives 0.11% (n = 330,000);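 active means activation more than six SD over the plate average, tested at 20 µM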
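Incubation: overnight seeding, 90 min compound at 25 °C, 1 h detection; test system: PathHunter CHO-K1 APJ (AGTRL-1) beta-arrestin reporter cells; amount: 1000 cells/well; doses: one dose, 20 µM compound, 1% DMSO; measured by: beta-gal luminescence; measure: agonist-driven arrestin binding to APJ; benchmarks: negative DMSO alone, positive Apelin-13 at 10 nM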
EBI2 conf – confirmation of human EBI2 receptor antagonists | shares compounds with EBI2 antag | EBI2 beta-arrestin luminescence, 7a,25-OHC antagonism | inhibition, % at 5 µM | actives 29% (n = 2,400) | AID 651997;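 active means inhibition of at least 50%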
EBI2 agonist – counter-screen for EBI2 antagonists: EBI2 agonist activity; shares compounds with EBI2 antag; EBI2-expressing cells, agonist mode, luminescence, 60 min; 0% vehicle, 100% 7α,25-dihydroxycholesterol control; activation, % at 5 µM; 2,400 tested, under 10 active;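 active means activation of at least 50%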
bGal counter – beta-galactosidase inhibition counter-screen; purified beta-galactosidase, luminescent Galacton Star, 15 min; actives 1% (n = 2,400); shares compounds with EBI2 antag; inhibition, % at 5 µM; AID 652176;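 active means replicate-average signal at least 3 plate SD below neutral wells, shown as high inhibition, flagging enzyme-inhibiting false positives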;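 further: higher means stronger loss of beta-gal luminescence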
Hits are given with their value; - = inactive; . = not tested or not shown.

SMILES | EBI2 antag | CCR6 antagonist | CXCR6 inh | APJ antag | APJ ag | EBI2 conf | EBI2 agonist | bGal counter
CCCCNC(=O)c1oc2ccc(S(=O)(=O)N3CCCC3)cc2c1C | - | - | - | - | - | . | . | .
CC(C)(C)C1CCc2onc(C(=O)Nc3cnn(Cc4ccc(F)cc4)c3)c2C1 (stereo unspecified) | 44.0 | - | - | - | - | - | - | -
CCOc1ccccc1NC(=O)CN(c1ccc(Cl)cc1)S(C)(=O)=O | - | - | - | - | - | . | . | .
CC(=O)N1C(=O)C2(NCC(C)N2)c2ccccc21 (stereo unspecified) | - | . | - | . | . | . | . | .
O=C1/C(=C\c2ccccc2)CCC/C1=C/c1ccccc1 | - | - | - | . | . | . | . | .
CC(NC(=O)C(=O)NCCc1c[nH]c2ccccc12)c1ccccc1 (stereo unspecified) | 61 | - | - | - | - | - | - | -
O=S(=O)(CC(O)COc1ccc(Br)cc1)c1ccccc1 (stereo unspecified) | 45.3 | - | - | - | - | - | - | -
O=C1NC(=Nc2ccccc2Cl)S/C1=C\c1cc([N+](=O)[O-])ccc1O | - | - | - | - | - | . | . | .
COc1cc(/C=C(\C#N)C(N)=O)ccc1OS(=O)(=O)c1ccc(C)cc1 | 52 | - | - | - | - | 56 | - | -
COC(=O)c1cc(=O)n(Cc2ccc(OC)c(OC)c2)c(=Nc2ccc(F)cc2)s1 | 70.0 | - | - | - | - | 50.5 | - | -
COc1ccc(NC(=O)Nc2cccc3c2O[C@H](CN(C)C(=O)Nc2c(C)noc2C)[C@@H](C)CN([C@H](C)CO)C3=O)cc1 | - | - | - | - | - | . | . | .
O=C(CCC(=O)Nc1cccc(Cl)c1)N/N=C/c1cc([N+](=O)[O-])ccc1O | - | - | - | - | - | . | . | .
Cc1nn(CCCC(=O)Nc2cc(Oc3ccccc3)cc([N+](=O)[O-])c2)c(C)c1[N+](=O)[O-] | - | - | - | - | - | . | . | .
COC(=O)c1ccc(-n2cc(-c3ccc(OC)cc3)[nH]c2=S)cc1 | 74 | - | - | . | . | 60 | - | -
O=C1CC(Nc2ccc3ccccc3c2)C(=O)N1Cc1ccccc1 (stereo unspecified) | 63 | - | - | - | - | - | - | -
O=C(c1cc2cc(Cl)ccc2[nH]1)N1CCN(C(=O)c2ccco2)CC1 | 73 | - | - | - | - | - | - | -
CCOc1ccc(NC(=S)Nc2cccc3cnccc23)cc1 | 66 | - | - | - | - | - | - | -
COc1cccc(CN(C)C(=O)CCNC(=O)c2ccco2)c1 | - | - | - | - | - | . | . | .
CC1=C(C(=O)Nc2cccc(C(=O)N3CCN(c4cccc(C(F)(F)F)c4)CC3)c2)SCCO1 | - | - | - | - | - | . | . | .
CCCC(=O)Nc1ccc(N2CCN(C(=O)c3cc4ccccc4o3)CC2)cc1 | - | - | - | - | - | . | . | .
CN1CCN(C(=O)c2cc3sc4ccccc4c3s2)CC1 | 95 | - | - | - | - | 70 | - | -
Clc1ccc(Cl)c(-c2nn3c(COc4ccccc4)nnc3s2)c1 | 53.1 | - | - | - | - | - | - | -
COc1ccc(CC(=O)OCC(=O)NCCc2ccccc2)cc1OC | - | - | - | - | - | . | . | .
COc1cccc(NC(=O)C2(C)CCN2Cc2ccc(SC)cc2)c1 (stereo unspecified) | - | . | - | . | . | . | . | .
Nc1c(S(=O)(=O)c2ccccc2)c2nc3ccccc3nc2n1/N=C/c1ccco1 | 66.8 | - | - | - | - | 76.5 | - | -
SMILES | EBI2 antag | CCR6 antagonist | CXCR6 inh | APJ antag | APJ ag | EBI2 conf | EBI2 agonist | bGal counter
COCCn1c(SCC(=O)NC2CCCC2)nc2c(c1=O)SCC2 | - | - | - | - | - | . | . | .
C[C@@H]1CN([C@H](C)CO)C(=O)c2cccc(NC(=O)NC3CCCCC3)c2O[C@@H]1CN(C)C(=O)Nc1ccc(C(F)(F)F)cc1 | 72 | - | - | - | - | - | - | -
CCn1c(SCc2ccc(Cl)cc2Cl)nc2nc3c(cc2c1=O)CCCC3 | 63 | - | - | - | - | - | - | -
O=S(=O)(NC1=NCCC1)c1cccc(NC(=S)Nc2ccc(OC(F)F)cc2)c1 | 48 | - | - | - | - | - | - | -
Cc1cccc(OCC(=O)Nc2ccccc2N2CCCCC2)c1C | 43 | - | - | - | - | - | - | -
O=C1CC2(CCN(C(=O)c3ccc(Br)cc3)CC2)Oc2ccccc21 | 54.1 | - | - | - | - | - | - | -
CCC(=O)NC(=S)Nc1ccc(N2CCN(C(=O)c3ccc(Cl)cc3)CC2)cc1 | 43 | - | - | - | - | - | - | -
O=C(O)C1(S(=O)(=O)c2ccc(Cl)cc2)CCC1 | - | - | - | - | - | . | . | .
CCCNC(=O)Cn1sc2nc(C)cc(C)c2c1=O | - | - | - | - | - | . | . | .
Cc1nc(N2CCN(C(=O)COc3ccccc3)CC2)c2c(C)c(C)sc2n1 | 51 | - | - | - | - | - | - | -
C/C=C\C=C\C(=O)N1CC2(CC(c3cccc(NC(=O)COc4ccc(Cl)cc4)c3)=NO2)C[C@H]1C(N)=O (stereo partly specified) | 48 | - | - | - | - | - | - | -
CCOC(=O)C1(Cc2ccc(Cl)cc2)CCN(C(C)Cc2ccc(O)c(OC)c2)CC1 (stereo unspecified) | 47 | - | - | - | - | - | - | -
Cc1ccc(C)c(OCCC(=O)N2CCN(S(=O)(=O)c3cc(C)ccc3C)CC2)c1 | 66.3 | - | - | - | - | - | - | -
Cc1sc2ncnc(NCC(O)c3ccc([N+](=O)[O-])cc3)c2c1C (stereo unspecified) | - | - | - | - | - | . | . | .
NC(=O)[C@@H]1CC2(CC(c3cccc(NC(=O)COc4ccc(Cl)cc4)c3)=NO2)CN1C(=O)COc1ccc(Cl)cc1 (stereo partly specified) | 53 | - | - | - | - | - | - | -
Cc1cnc(C(=O)OCC(=O)Nc2ccccc2[N+](=O)[O-])cn1 | - | - | - | - | - | . | . | .
COC(=O)c1cc(=O)n(CCc2ccc(OC)c(OC)c2)c(=Nc2ccc(F)c(Cl)c2)s1 | 63.5 | - | - | - | - | 62.1 | - | -
O=C(COc1ccc(Cl)cc1)N1CCN(S(=O)(=O)c2ccccc2)CC1 | 87 | - | - | - | - | 68 | - | -
O=C(c1ccccc1)N(Cc1ccccc1)c1ccccn1 | - | - | - | - | - | . | . | .
Cc1ccc(C)c(Oc2cc(NC(=O)CCCn3nc(C)c([N+](=O)[O-])c3C)cc([N+](=O)[O-])c2)c1 | 44.3 | - | - | - | - | - | - | -

Screening results as filed in PubChem BioAssay.
